One data set has as its system Plasma. The data set is described as follows: Unbound plasma concentration in amphetamine-induced hyperlocomotion C57BL/6 mouse at 0.3 mg/kg, sc measured after 1 hr by LC-MS/MS analysis. The data set is classed as ADME, organism-based. The following applies: in vivo. In outline:
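Satellite group of C57BL/6 mice from the amphetamine-stimulated locomotor study, N = 2/dose at 0.32, 1 and 3.2 mg/kg. Dosed sc as a solution in 10/90 Cremophor/water. Unbound plasma and brain concentrations measured at T = 1 h.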

In data set [1] the test system is Canis familiaris. The data set is described as follows: Toxicity in dog assessed as vocalization at 15 mg/kg, po administered as single dose using spray dried dispersion formulation after 1 hr. The following applies: in vivo. Type of data set: organism-based, Canis lupus familiaris.
Data set [2] in a line: Half life in dog at 0.5 mg/kg, po administered as single dose. The data set is classed as ADME, organism-based, Canis lupus familiaris. The following applies: in vivo. In a few lines: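 Dog, single oral dose of 0.5 mg/kg as a suspension in 0.5% methylcellulose. Half-life taken after the oral dose.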
In data set [3] the target is T1, Muscarinic acetylcholine receptor M1 (Homo sapiens, UniProt P11229).
T1 sequence (P11229 whole entry): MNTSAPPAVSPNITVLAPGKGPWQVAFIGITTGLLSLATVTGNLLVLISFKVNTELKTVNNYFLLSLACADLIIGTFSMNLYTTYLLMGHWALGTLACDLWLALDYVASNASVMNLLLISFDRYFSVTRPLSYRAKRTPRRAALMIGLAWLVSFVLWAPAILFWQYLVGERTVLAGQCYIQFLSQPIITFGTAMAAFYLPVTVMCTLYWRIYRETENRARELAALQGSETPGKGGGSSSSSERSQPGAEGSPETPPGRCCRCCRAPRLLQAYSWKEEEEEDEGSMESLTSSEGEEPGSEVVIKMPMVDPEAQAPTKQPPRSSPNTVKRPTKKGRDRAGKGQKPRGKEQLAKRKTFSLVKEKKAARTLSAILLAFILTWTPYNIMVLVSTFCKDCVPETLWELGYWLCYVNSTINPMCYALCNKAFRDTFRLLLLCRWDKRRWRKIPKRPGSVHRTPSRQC
Briefly: Activity at human muscarinic acetylcholine receptor M1 expressed in CHO cells assessed as increase in acetylcholine-induced beta-arrestin recruitment. The data set is classed as cell-based. In general terms: Arrestin recruitment assays detect the binding of arrestin to an activated receptor.

In data set [4] the test system is Canis familiaris. The data set is described as follows: Toxicity in dog assessed as death at 5 mg/kg, po administered as single dose using spray dried dispersion formulation after 1 day. The following applies: in vivo, 24 h. The data set is classed as organism-based, Canis lupus familiaris. In a few lines:
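Single oral dose in dogs, 1/sex/dose. Spray-dried dispersion formulation: 23% drug loading with 0.5% methylcellulose and 100 mM citrate buffer. Clinical signs were recorded by hours postdose, with animals checked the next morning. Necropsy was performed.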

The target of data set [5] is T2, Muscarinic acetylcholine receptor M1 (Rattus norvegicus, UniProt P08482).
T2 sequence (P08482 whole entry): T1 sequence (P11229 whole entry) with A5V, T254S, P309S, R320K, A337G, I413V
The data set is described as follows: Positive allosteric modulation of muscarinic acetylcholine receptor M1 in Sprague-Dawley rat brain hippocampal slices assessed as increase in carbachol-induced firing rate at CA1 pyramidal neurons after 10 mins by electrophysiology method. In outline: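 Rat hippocampal slices; spontaneous action potentials recorded from CA1 pyramidal neurons, read as spike rate. Agonist mode has no carbachol; PAM mode uses an EC20 level of carbachol. Top concentration tested was 3 μM.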

The test system of the next data set is Brain. Briefly: Unbound brain concentration in scopolamine-induced memory impairment Wistar rat model at 3.2 mg/kg, sc measured after 1.25 hrs by LC-MS/MS analysis. Type of data set: ADME, organism-based. The following applies: in vivo.
Data set [6] deals with Canis familiaris. The data set is described as follows: Cholinergic toxicity in dog assessed as ataxia at 5 mg/kg, po administered as single dose using spray dried dispersion formulation after 2 hrs. Type of data set: organism-based, Canis lupus familiaris. The following applies: in vivo. In outline: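 Dog single oral dose escalation: 1/sex at 5 mg/kg for each formulation; 1 female at 15 mg/kg. Spray-dried dispersion: 23% drug loading with 0.5% methylcellulose and 100 mM citrate buffer. Clinical signs timed in approximate hours postdose; unbound plasma Cmax.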

Data set [7] deals with T3, Muscarinic acetylcholine receptor M5 (Homo sapiens, UniProt P08912).
T3 sequence (P08912 whole entry): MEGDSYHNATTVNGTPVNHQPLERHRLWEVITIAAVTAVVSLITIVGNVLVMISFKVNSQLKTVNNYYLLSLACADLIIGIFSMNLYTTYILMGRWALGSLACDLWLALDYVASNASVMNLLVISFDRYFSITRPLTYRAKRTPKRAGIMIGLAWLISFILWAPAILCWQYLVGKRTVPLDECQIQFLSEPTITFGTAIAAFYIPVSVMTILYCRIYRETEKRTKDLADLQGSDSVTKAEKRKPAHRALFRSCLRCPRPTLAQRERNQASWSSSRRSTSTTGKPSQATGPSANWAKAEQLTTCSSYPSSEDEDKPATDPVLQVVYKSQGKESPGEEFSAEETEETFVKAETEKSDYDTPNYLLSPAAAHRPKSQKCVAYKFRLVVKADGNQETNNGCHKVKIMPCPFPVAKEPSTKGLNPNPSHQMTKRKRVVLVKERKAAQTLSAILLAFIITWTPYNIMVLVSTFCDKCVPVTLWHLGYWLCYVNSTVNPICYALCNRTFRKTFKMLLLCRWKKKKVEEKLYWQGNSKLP
The data set is described as follows: Positive allosteric modulation of human muscarinic acetylcholine receptor M5 expressed in CHO cells assessed as increase in acetylcholine-induced calcium mobilization up to 10 uM preincubated for 10 mins followed by acetylcholine addition by Fluo-8-AM dye based FLIPR assay. Type of data set: cell-based. In a few lines: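 Recombinant functional human M2–M5 assays, each run in agonist and PAM modes at concentrations up to 10 μM.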

Changes are numbered by the printed parent chain.

For the compound `Cc1cc2c(cc1Cc1ccc(-c3cocn3)cc1)C(=O)N([C@H]1CCOC[C@@H]1O)C2`, the “Cp(f)” value in the data set on Plasma was 7.3 nM. For the same compound, the Activity entry was “Toxic” in the data set on Canis familiaris [1]; “Toxic” in the data set on Canis familiaris [4]; “Dose-dependent effect” in data set [5]; “Toxic” with Canis familiaris [6]; “Not Active” in data set [7]. In [2], this compound showed a half-life of 7.3 h. In data set [3], the KA was 60 µM. In addition, the “Drug uptake(free)” value in the data set with Brain worked out at 40 nM.

For orientation: half-life means the time in which the quantity being followed falls by half. Low readings indicate fast loss, high ones slow loss.

Values taken from ChEMBL document CHEMBL4017487, “Design and Synthesis of γ- and δ-Lactam M1 Positive Allosteric Modulators (PAMs): Convulsion and Cholinergic Toxicity of an M1-Selective PAM with Weak Agonist Activity” (J Med Chem, 2017).
